Assay results taken from ChEMBL document CHEMBL3286302, “Design, synthesis and biological evaluation of small molecular polyphenols as entry inhibitors against H(5)N(1)” (Bioorg Med Chem Lett, 2014).
Activity calls are given as the source filed them. The calls are words filed in the database; no cut-off is given here.

How the values were obtained:
[1] = Cytotoxicity against MDCK cells after 72 hrs by MTT assay; assay type: cell-based, Canis lupus familiaris; details: dog
In short: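 Uninfected MDCK cells were assayed by MTT. CC50 is the concentration causing 50% cell death. Values are the average of three separate experiments.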

[2] = Antiviral activity against Influenza A virus (A/Vietnam/1194/2004(H5N1)) infected in MDCK cells assessed as inhibition of viral replication after 2 to 3 days by crystal violet staining-based plaque reduction assay; assay type: functional, cell-based
[3] = Selectivity index, ratio of CC50 for MDCK cells to IC50 for Influenza A virus (A/Vietnam/1194/2004(H5N1)); assay type: functional
[4] = target: Neuraminidase (Influenza A virus) (UniProt B4URF0); assay: Inhibition of Influenza A virus H5N1 neuraminidase up to 20 ug/ml by fluorescence spectrophotometric analysis
cells [5] = assay type: functional, Influenza A virus (A/Vietnam/1194/2004(H5N1)); details: Influenza A virus, MDCK, 2 h
cells [6] = assay type: functional, Influenza A virus (A/Vietnam/1194/2004(H5N1)); details: Influenza A virus, MDCK, 2 h; remark: listed apart in the source
Influenza A virus = assay: Inhibition of Influenza A virus H5N1 hemagglutinin adsorption to chicken RBC at 100 ug/ml by two-fold dilution method
In short: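 Hemagglutination inhibition assay using H5 standard antigen and antiserum. Compounds were tested in serial 2-fold dilutions from 100 to 0.098 µg/ml.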

Chain of Neuraminidase (Influenza A virus) (B4URF0 as listed by the source): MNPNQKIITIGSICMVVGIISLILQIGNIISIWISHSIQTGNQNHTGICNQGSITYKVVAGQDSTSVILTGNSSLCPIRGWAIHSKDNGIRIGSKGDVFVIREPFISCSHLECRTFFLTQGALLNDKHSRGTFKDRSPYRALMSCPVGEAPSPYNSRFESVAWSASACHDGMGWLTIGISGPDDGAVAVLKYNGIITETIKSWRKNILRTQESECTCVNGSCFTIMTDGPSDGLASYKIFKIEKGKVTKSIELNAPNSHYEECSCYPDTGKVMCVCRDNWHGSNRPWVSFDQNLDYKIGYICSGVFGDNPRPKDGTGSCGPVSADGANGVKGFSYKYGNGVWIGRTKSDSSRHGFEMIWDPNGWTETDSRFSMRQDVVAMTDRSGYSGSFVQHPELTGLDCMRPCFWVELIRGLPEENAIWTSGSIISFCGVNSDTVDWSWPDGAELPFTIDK

Row | Compound | CC50 at 72 h [1] | IC50 [2] | Ratio CC50/IC50 [3] | inhibition [4] | inhibition at 30 µM (cells [5]) | inhibition at 30 µM (cells [6]) | inhibition (Influenza A virus)
1 | COC(=O)Cc1ccc(OC)c(OC)c1 | > 159 µM |  |  |  |  |  | 
2 | COC(=O)Cc1ccc(O)c(O)c1 | > 170 µM | 19.5 µM | >8.7 |  |  |  | 
3 | COC(=O)[C@H](CC(C)C)NC(=O)Cc1ccc(O)c(O)c1 | > 183 µM | 41.8 µM | >4.38 |  |  |  | 
4 | COC(=O)[C@H](CC(C)C)NC(=O)c1ccc(O)c(O)c1 | > 119 µM | 22.2 µM | >5.33 | inactive | > 50% | 20% | inactive
5 | COC(=O)[C@H](Cc1ccccc1)NC(=O)c1ccc(O)c(O)c1 | > 106 µM |  |  |  |  |  | 
6 | CC(C)OC(=O)c1ccc(O)c(O)c1 | > 159 µM | 14.9 µM | >10.65 | inactive | > 50% | 20% | inactive
7 | OCc1ccc(O)c(O)c1 | > 143 µM | 1.78 µM | >80.15 | inactive | 100% | 20% | inactive
8 | CC(C)OC(=O)Cc1ccc(O)c(O)c1 | > 149 µM | 15.2 µM | >9.77 |  |  |  | 
9 | COC(=O)c1ccc(OC)c(OC)c1 [VERATRIC ACID METHYL ESTER] | > 170 µM |  |  |  |  |  | 
10 | COC(=O)CCc1ccc(O)c(O)c1 | > 238 µM | 23.8 µM | >10.01 |  |  |  | 
11 | COC(=O)[C@H](Cc1ccccc1)NC(=O)Cc1ccc(O)c(O)c1 | > 170 µM |  |  |  |  |  | 
12 | CC(C)OC(=O)CCc1ccc(O)c(O)c1 | > 198 µM | 19.5 µM | >10.16 |  |  |  | 
13 | CCOC(=O)Cc1ccc(O)c(O)c1 | > 159 µM | 16.9 µM | >9.41 |  |  |  | 
14 | COC(=O)c1ccc(O)c(O)c1 [METHYL PROTOCATECHUATE] | > 183 µM | 18.3 µM | >10.02 |  |  |  | 
15 | CCOC(=O)CCc1ccc(O)c(O)c1 | > 216 µM | 21.5 µM | >10.08 |  |  |  | 
16 | COC(=O)CCc1ccc(OC)c(OC)c1 | > 149 µM |  |  |  |  |  | 
17 | CCOC(=O)c1ccc(O)c(O)c1 | > 170 µM | 16.1 µM | >10.55 |  |  |  | 
18 | NC12CC3CC(CC(C3)C1)C2 [AMANTADINE] | 219 µM | 10.8 µM | 20.27 |  |  |  | 
19 | CC(=O)N[C@H]1[C@H]([C@H](O)[C@H](O)CO)OC(C(=O)O)=C[C@@H]1NC(=N)N [ZANAMIVIR] | > 100 µM | 0.88 µM | >113.64 |  |  |  | 
